Measured values published in the array DNA melting data of Ke et al. (doi:10.1101/2024.01.08.574731).

Assays:
[1] = folding enthalpy; higher = less favourable; fluorescence melt of hairpins on a sequencing array, two-state fit; settings: sodium 0.088 M
Outline: (§1)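 Library hairpins on a sequenced MiSeq flow cell carried annealed Cy3 and quencher oligos, and their Cy3 fluorescence was imaged in 50 mM Na-HEPES pH 8.0 with 25 mM NaCl, in 2.5 °C steps up to 60 °C. Signals were normalised to Cy3 before quenching and to control constructs. Melting temperature and folding enthalpy were obtained from bootstrapped two-state fits, combined by inverse-variance weighting across four replicates, and the fitted temperatures were then raised by 9.35 °C to match UV melts.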

[2] = melting temperature; fluorescence melt of hairpins on a sequencing array, two-state fit, raised by 9.35 °C to match UV melts; settings: sodium 0.088 M
Outline: as §1

Sequence | folding enthalpy [1] [kcal/mol] | Tm [2] [°C]
GCATACGAAAGTAAATGC ((((((....)))..))) | -30 | 42.6
GCACCGCGAAAGCGCAGC ((..(((....)))..)) | -9.35 | 38.4
GCGTTGAACGC ((((...)))) | -18.2 | 54.1
GCGGCCGAAAGGCATCGC ((((((....)))..))) | -23 | 53.1
GATCTCTGGAGAGATC ((((((....)))))) | -34.4 | 53.1
GGAAGCACGAAAGTGTCC (((..(((....)))))) | -13.1 | 31.5
GCAGTAGGAAACTACTAC (.(((((....))))).) | -17.2 | 32.2
GAGTGCGAAAGCATCCTC ((((((....)))..))) | -10.2 | 33
GACTAGGGAAACCCAGTC ((((.((....)).)))) | -30.1 | 40.2
GATCGACCCATCGATC ((((((....)))))) | -44.4 | 51.5
GACAGCCGAAAGGCAGTC (((.(((....))).))) | -22.5 | 60.1
GAGAAAGCGAAAGCTCTC (((..(((....)))))) | -14.6 | 40.2
GGTACCGAAAGGTTAACC ((((((....)))..))) | -17.3 | 38.6
CGATCGGAAACGATCTCG ((((((....)))..))) | -12.1 | 36.9
GTGGTGCCGAAAGGCCAC (((..(((....)))))) | -12.8 | 48
GAGCCGGGAAACCGGTTC ((.((((....)))).)) | -34.5 | 55
GGTTACTCGAAAGAGACC (((..(((....)))))) | -11.8 | 25
GCGAGCCTTCGC ((((....)))) | -31 | 53.9
GTACATCCGAAAGGATAC (((..(((....)))))) | -12.1 | 29.6
GCCGGGGGAAACTCCGGC (((((.(....).))))) | -39.3 | 68.5
GACACCGAAAGGTGGTC ((((((....))).))) | -12.8 | 55.6
GCCGCTCGAAAGAGGGC (((.(((....)))))) | -22.9 | 55.2
GCCATCTCGAAAGAGGGC (((..(((....)))))) | -35.2 | 48.9

Sequence | folding enthalpy [1] [kcal/mol] | Tm [2] [°C]
GGGAGCGAAAGCTTCCC ((((((....))).))) | -20.5 | 61.7
GCTGATCGAAAGATAAGC (((.(((....))).))) | -35.1 | 49.5
GATCGTTGATACGATC ((((((....)))))) | -35.3 | 54.3
GGTGACGAAAGTCCAACC ((((((....)))..))) | -18.2 | 37.7
GGCCCCGAAAGGGCGCC ((((((....))).))) | -18.5 | 68.6
GCTTAGCGAAAGCTACGC ((.((((....)))).)) | -22.4 | 51.9
GATCGACGAATCGATC ((((((....)))))) | -33.7 | 49
GCGCACGAAAGTGGACGC ((((((....)))..))) | -32.7 | 55.4
GCTGGCGAAAGCCTAAGC ((((((....)))..))) | -16.5 | 51.5
GCATAAGAAATTATGC ((((((....)))))) | -28.6 | 46.3
TGTCCGAAAGGACA (((((....))))) | -13.6 | 68.8
GCTGACGGAAACGCCAAC (.((.((....)).)).) | -14.1 | 25.9
GCAATTGGAAACAATTAC (.(((((....))))).) | -15.1 | 30.6
GGGAGCGGAAACACTCCC (((((.(....).))))) | -37.7 | 50.8
GCGCAAGCGAAAGCTCGC (((..(((....)))))) | -12.8 | 45.7
GATCATAATAATGATC ((((((....)))))) | -35.4 | 45.4
GAAATCGGAAACGATTTC (((((((....))))))) | -42.9 | 59.5
GTGAGTCGAAAGACCAC (((.(((....)))))) | -33.7 | 53
GATCCTTGGGAGGATC ((((((....)))))) | -43.2 | 53.2
GCGTTAGGAAACTAACGC (((((((....))))))) | -50.9 | 65.8
GTCATGTCGAAAGACGAC (((..(((....)))))) | -14.8 | 38
GGGCAGAAATGCCC (((((....))))) | -24 | 65.2
GATCTAACCCTAGATC ((((((....)))))) | -31.1 | 37.5

Sequence | folding enthalpy [1] [kcal/mol] | Tm [2] [°C]
GTAAAGCGAAAGCTCTAC (((.(((....))).))) | -14.5 | 35
GGAGGCGAAAGCCGTCC ((((((....))).))) | -9.55 | 52.9
GCATGCGAAAGCATGTGC ((((((....)))..))) | -15.5 | 64
GCTTTAGGAAACTGAAGC ((((.((....)).)))) | -30.1 | 42.4
GATCTGCCTACAGATC ((((((....)))))) | -41.8 | 50.8
GACGGCGGAAACACCGCC (.(((.(....).))).) | -10.1 | 44.1
GCGGTTGGAAACAATCGC (((.(((....))).))) | -40.8 | 56.1
GCGAGCGGAAACGCCCGC (((.(((....))).))) | -35.4 | 58.4
GATCTTGGAAACAAGGTC ((.((((....)))).)) | -33.9 | 44.2
CGGGCGGAAACGCTACCG ((((((....)))..))) | -24.3 | 45.8
GACCTAGGAAACTAGGTC (((((((....))))))) | -42 | 60.5
GATCCGTCGCGGATC ((((((...)))))) | -35.8 | 59
GCAGTGCGAAAGCATAGC ((..(((....)))..)) | -15.8 | 55.4
GGATCAGGAAACTAATCC ((((.((....)).)))) | -12.9 | 26.2
GATCAGTCACCTGATC ((((((....)))))) | -36.4 | 49.6
GCTTGCGAAAGCATAGC ((((((....))).))) | -18.9 | 55.3
GATCTTGCAAAAGATC ((((((....)))))) | -37.5 | 53.5
GAATACCGAAAGGTTTTC (((.(((....))).))) | -25.7 | 39.5
GCGATTAGTCGC ((((....)))) | -26.7 | 51.4
GATCATCGAATGATC ((((((...)))))) | -25.6 | 43.6
GATTGCGAAAGCACATC ((((((....))).))) | -19.3 | 40.1
GATCCCGGGCGGGATC ((((((....)))))) | -40.1 | 61.1
GTACATGGAAACATGCAC ((.((((....)))).)) | -22.7 | 39.2

Sequence | folding enthalpy [1] [kcal/mol] | Tm [2] [°C]
GTGAGCGGAAACGCTTGC (..((((....))))..) | -16.2 | 43.8
GAACGCGAAAGCGGATTC ((((((....)))..))) | -15.8 | 49.5
GATCCAATAATGGATC ((((((....)))))) | -31.1 | 47.5
GTTCCTCGAAAGAGAAAC (((.(((....))).))) | -20.3 | 38.1
GATAAGGAAACTTATC ((((((....)))))) | -26.8 | 40.1
GACGTACGAAAGTAGGTC (((.(((....))).))) | -38.5 | 52.6
GGCCGGCCGAAAGGCGCC (((..(((....)))))) | -15.1 | 57.3
GATCTTGGCAAGATC ((((((...)))))) | -46.1 | 48.2
GGCGCTGGAAACAGCACC ((.((((....)))).)) | -29.7 | 54.8
GTTGCTGGAAACAGTAGC (.(.(((....))).).) | -19.7 | 35.3
GGTAACGGAAACATTACC (((((.(....).))))) | -21.2 | 31.5
GCCACCACGAAAGTGGGC (((..(((....)))))) | -9.17 | 46
GTCCACGCGAAAGCGGAC (((..(((....)))))) | -12.9 | 45.8
GGTTCCGGAAACGGGACC (((.(((....))).))) | -47.1 | 58.5
GGTGGGGGAAACCTCACC ((((.((....)).)))) | -39.5 | 53.5
GGTCTTGGAAACAAAACC (((.(((....))).))) | -14.5 | 29.6
GATCCATAGCTGGATC ((((((....)))))) | -33.4 | 49.2
AACGAGAAATCGTT (((((....))))) | -16.9 | 38.5
GTGCCGGGAAACCAGCAC ((((.((....)).)))) | -33.9 | 50.1
GCTGACTCGAAAGAGAGC (((..(((....)))))) | -14.6 | 31.6
GCGGCGCGAAAGCACGGC ((.(.((....)).).)) | -20.5 | 56.4
GCAGTGCGAAAGCGGTGC (((..((....))..))) | -39.5 | 63.9
GTGGTTGGAAACGACTAC ((.((.(....).)).)) | -25.7 | 41.8
